The structures appear in SMILES notation.

A short description of the assay: inhibition of yeast alpha-glucosidase pretreated for 10 mins before maltose challenge measured after 10 mins. Further details: species or system Saccharomyces cerevisiae. In a few lines:
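0.02 U α-glucosidase with compound in 67 mM potassium phosphate, pH 6.8, preincubated 37 °C 10 min. 0.1 M maltose added, then room temperature 10 min. Glucose detected colorimetrically at A490 against no-compound and no-enzyme/no-compound blanks. Compounds giving over 50% inhibition were retested at eight threefold-diluted concentrations in duplicate, and IC50 was derived by curve fitting.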
The term IC50 denotes the midpoint of a concentration-inhibition curve. As to `CCN(CC)c1ccc2cc(C(=O)c3ccc(NS(=O)(=O)c4ccc(C)cc4)cc3)c(=O)oc2c1`, the IC50 amounted to 0.347 µM.
Consider `O=C(c1ccc(NS(=O)(=O)c2ccccc2)cc1)c1cc2ccccc2oc1=O`, for which the IC50 was 3.28 µM.
In the case of `Cc1ccc(S(=O)(=O)Nc2ccc(C(=O)c3cc4ccccc4oc3=O)cc2)cc1`, the IC50 stood at 3.58 µM.
As for `COc1cc2cc(C(=O)c3ccc(NS(=O)(=O)c4ccccc4)cc3)c(=O)oc2cc1OC`, the figure is over 30 µM; as for `O=C(c1ccc(NS(=O)(=O)c2ccccc2)cc1)c1cc2cc(F)ccc2oc1=O`, 7.18 µM; as for `CC(C)(C)c1cc(C(C)(C)C)c2oc(=O)c(C(=O)c3ccc(NS(=O)(=O)c4ccccc4)cc3)cc2c1`, 7.13 µM.
As for `COc1cc2cc(C(=O)c3ccc(NS(=O)(=O)c4ccccc4)cc3)c(=O)oc2cc1O`, the figure is 0.199 µM; as for `COc1ccc2cc(C(=O)c3ccc(NS(=O)(=O)c4ccccc4)cc3)c(=O)oc2c1`, over 30 µM; as for `CCN(CC)c1ccc2cc(C(=O)c3ccc(NS(=O)(=O)c4ccccc4)cc3)c(=O)oc2c1`, 0.294 µM.
`O=C(c1ccc(NS(=O)(=O)c2ccccc2)cc1)c1cc2cc(Br)ccc2oc1=O`: the IC50 is over 30 µM.
With `Cc1ccc(S(=O)(=O)Nc2ccc(C(=O)c3cc4cc(Br)ccc4oc3=O)cc2)cc1`, the IC50 was over 30 µM.
The figure for `Cc1ccc(S(=O)(=O)Nc2ccc(C(=O)c3cc4cc(Br)cc(Br)c4oc3=O)cc2)cc1` is 7.73 µM.
`Cc1ccc(S(=O)(=O)Nc2ccc(C(=O)c3cc4ccc(O)cc4oc3=O)cc2)cc1`: the IC50 was 1.12 µM.
As for `Cc1ccc(S(=O)(=O)Nc2ccc(C(=O)c3cc4cc(F)ccc4oc3=O)cc2)cc1`, the figure is 4.6 µM; as for `COc1cc2cc(C(=O)c3ccc(NS(=O)(=O)c4ccc(C)cc4)cc3)c(=O)oc2cc1O`, 0.0645 µM; as for `COc1cc2cc(C(=O)c3ccc(NS(=O)(=O)c4ccc(C)cc4)cc3)c(=O)oc2cc1OC`, 5.59 µM.
Take `O=C(c1ccc(NS(=O)(=O)c2ccccc2)cc1)c1cc2cc(Cl)ccc2oc1=O`: the IC50 is over 30 µM.
On to `O=C(c1ccc(NS(=O)(=O)c2ccccc2)cc1)c1cc2cc(Br)cc(Br)c2oc1=O`, for which the IC50 was over 30 µM.
For `COc1ccc2cc(C(=O)c3ccc(NS(=O)(=O)c4ccc(C)cc4)cc3)c(=O)oc2c1`, the IC50 is over 30 µM.
In the case of `O=C(c1ccc(NS(=O)(=O)c2ccccc2)cc1)c1cc2ccc(O)cc2oc1=O`, the IC50 was 5.77 µM.
As for `Cc1ccc(S(=O)(=O)Nc2ccc(C(=O)c3cc4cc(Cl)ccc4oc3=O)cc2)cc1`, the figure is 26.7 µM; as for `Cc1ccc(S(=O)(=O)Nc2ccc(C(=O)c3cc4cc(C(C)(C)C)cc(C(C)(C)C)c4oc3=O)cc2)cc1`, 10.1 µM.

Source of the values: ChEMBL document CHEMBL1154873, “Synthesis and evaluation of the alpha-glucosidase inhibitory activity of 3-[4-(phenylsulfonamido)benzoyl]-2H-1-benzopyran-2-one derivatives” (Eur J Med Chem, 2010).
